Measured values gathered from unrelated publications.
Compare with care: the assays were run in different laboratories.
Effect on: microbial growth

SMILES	organism	test	system	setting	MIC
CCCCCCCC(=O)NP(=O)(O)O	Bacillus anthracis	–	STERNE34F2	–	> 200 µg/mL
CC1=NN(CNc2ccccc2[N+](=O)[O-])C(=O)C1=NNn1c(-c2ccccc2)nc2ccccc2c1=O	Vibrio cholerae	broth dilution	–	24 h	50.4 µM
O=C(CCCCCCCCCCOc1ccccc1)CP(=O)(O)O	Bacillus anthracis	–	STERNE34F2	–	> 200 µg/mL
CC1=NN(CNC(=O)c2ccccn2)C(=O)C1=NNn1c(-c2ccccc2)nc2ccccc2c1=O	Vibrio cholerae	broth dilution	–	24 h	52 µM
CC(/C=C/C(O)=C1/C(=O)CNC1=O)=C\[C@@H](C)[C@H]1O[C@@]2(C)O[C@H](C(=O)[C@@H]3O[C@@]32C)[C@@H]1C	Bacillus anthracis	–	34F2	–	12.5 µM
O=C1NN=C(N=Cc2ccc(O)cc2O)C1=NNn1c(-c2ccccc2)nc2ccccc2c1=O	Vibrio cholerae	broth dilution	–	24 h	53.5 µM
CCCCCC/C=C\CCCCCCCCCC(=O)NP(=O)(O)O	Bacillus anthracis	–	STERNE34F2	–	100 µg/mL
CC1=CC(=O)[C@H]2O[C@]1(C)O[C@H]([C@H](C)/C=C(C)/C=C/C(O)=C1/C(=O)CNC1=O)[C@H]2C	Bacillus anthracis	–	34F2	–	6.25 µM
CC(=O)NCN1N=C(C)C(=NNn2c(-c3ccccc3)nc3ccccc3c2=O)C1=O	Vibrio cholerae	broth dilution	–	24 h	59.9 µM
CC1=CC[C@H]2O[C@]1(C)O[C@H]([C@H](C)/C=C(C)/C=C/C(O)=C1/C(=O)CNC1=O)[C@H]2C	Bacillus anthracis	–	34F2	–	3.13 µM
CCCCCCCCCCCC(=O)C(F)(F)P(=O)(O)O	Bacillus anthracis	–	STERNE34F2	–	200 µg/mL
CNC(=O)[C@@H](C)[C@H]1C(=O)/C(=C(O)/C=C/C(C)=C/[C@@H](C)[C@H]2O[C@@]3(C)O[C@H](C=C[C@@]34CO4)[C@@H]2C)C(=O)N1[C@@H]1CC[C@H](O)[C@H](C)O1	Bacillus anthracis	–	34F2	–	> 100 µM
CN[C@@H]1[C@H](O)[C@H](NC)[C@H]2O[C@@]3(O)C(=O)C[C@@H](C)O[C@H]3O[C@@H]2[C@H]1O	Streptococcus pyogenes	broth dilution	ATCC700294	–	25 µg/mL
